Laboratory results from ChEMBL document CHEMBL1154075, “Synthesis and biological evaluation of (11)C-labeled beta-galactosyl triazoles as potential PET tracers for in vivo LacZ reporter gene imaging” (Bioorg Med Chem, 2009).
Where “and” joins values, the source holds several entries; their conditions need not be identical. Identical values can stand only once.

Key:
[1] = biological target: Beta-galactosidase (Escherichia coli) (UniProt P00722); assay: Inhibition of beta-galactosidase
[2] = Octanol-phosphate buffer partition coefficient, log P of the compound; assay type: physicochemical
Outline: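 About 555 kBq of purified tracer was added to 2 mL n-octanol and 2 mL 0.025 M sodium phosphate pH 7.4. The mixture was vortexed 2 min at room temperature and centrifuged 5 min at 1837 g. Aliquots of each phase were weighed and gamma counted. P was taken as cpm/mL in octanol over cpm/mL in buffer, after density correction. At least triplicate.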

[3] = Biodistribution in NMRI mouse urine at 37 MBq/ml, iv after 2 mins; assay type: ADME, organism-based; conditions: in vivo
Outline: (§1)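 Male NMRI mice under isoflurane received 0.1 mL of about 37 MBq/mL tracer iv in saline (ethanol <10%). Decapitated at 2 or 60 min, n = 4 per time point. Radioactivity counted in a NaI(Tl) well counter and expressed as %ID, i.e. cpm in organ over total cpm recovered. Mean ± SD.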

[4] = tested on: Kidney; assay: Biodistribution in NMRI mouse kidney assessed per gram of tissue at 37 MBq/ml, iv after 2 mins; assay type: ADME, organism-based; conditions: in vivo
Outline: (§2)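 Male NMRI mice (35–45 g), isoflurane-anaesthetised (2.5% in O2), given 0.1 mL tracer at about 37 MBq/mL in 0.9% NaCl (ethanol <10%) via tail vein. Killed by decapitation at 2 or 60 min p.i., n = 4 per time point. Blood and organs weighed, gamma counted and background corrected. Expressed as %ID/g; blood mass taken as 7% of body mass. Mean ± SD.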

[5] = tested on: Liver; assay: Biodistribution in NMRI mouse liver assessed per gram of tissue at 37 MBq/ml, iv after 2 mins; assay type: ADME, organism-based; conditions: in vivo
Outline: as §2

[6] = tested on: Stomach; assay: Biodistribution in NMRI mouse stomach assessed per gram of tissue at 37 MBq/ml, iv after 2 mins; assay type: ADME, organism-based; conditions: in vivo
Outline: as §2

[7] = tested on: Blood; assay: Biodistribution in NMRI mouse blood assessed per gram of tissue at 37 MBq/ml, iv after 2 mins; assay type: ADME, organism-based; conditions: in vivo
Outline: as §2

[8] = Biodistribution in NMRI mouse carcass at 37 MBq/ml, iv after 2 mins; assay type: ADME, organism-based; conditions: in vivo
Outline: as §1

[9] = Biodistribution in NMRI mouse urine at 37 MBq/ml, iv after 60 mins; assay type: ADME, organism-based; conditions: in vivo, 1 h
Outline: as §1

[10] = tested on: Kidney; assay: Biodistribution in NMRI mouse kidney assessed per gram of tissue at 37 MBq/ml, iv after 60 mins; assay type: ADME, organism-based; conditions: in vivo, 1 h
Outline: as §2

[11] = tested on: Liver; assay: Biodistribution in NMRI mouse liver assessed per gram of tissue at 37 MBq/ml, iv after 60 mins; assay type: ADME, organism-based; conditions: in vivo, 1 h
Outline: as §2

[12] = Biodistribution in NMRI mouse spleen + pancreas assessed per gram of tissue at 37 MBq/ml, iv after 60 mins; assay type: ADME, organism-based; conditions: in vivo, 1 h
Outline: as §2

[13] = tested on: Stomach; assay: Biodistribution in NMRI mouse stomach assessed per gram of tissue at 37 MBq/ml, iv after 60 mins; assay type: ADME, organism-based; conditions: in vivo, 1 h
Outline: as §2

[14] = tested on: Brain; assay: Biodistribution in NMRI mouse brain assessed per gram of tissue at 37 MBq/ml, iv after 60 mins; assay type: ADME, organism-based; conditions: in vivo, 1 h
Outline: as §2

[15] = tested on: Blood; assay: Biodistribution in NMRI mouse blood assessed per gram of tissue at 37 MBq/ml, iv after 60 mins; assay type: ADME, organism-based; conditions: in vivo, 1 h
Outline: as §2

[16] = Biodistribution in NMRI mouse carcass at 37 MBq/ml, iv after 60 mins; assay type: ADME, organism-based; conditions: in vivo, 1 h
Outline: as §1

[17] = tested on: Plasma; assay: Metabolic stability in NMRI mouse plasma assessed as drug recovery at 18 MBq, iv after 30 mins by RP-HPLC; assay type: ADME, organism-based; conditions: in vivo, 0.5 h
Outline: (§3)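 NMRI mice under isoflurane received about 18 MBq tracer iv and were decapitated at 10 or 30 min, n = 2. Plasma was separated from heparinised blood by centrifugation; urine was taken at 30 min by bladder voiding and mixed with authentic compound. Both were analysed by gradient RP-HPLC, fractions gamma counted, and intact tracer was expressed as % of recovered radioactivity.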

[18] = Metabolic stability in NMRI mouse urine assessed as drug recovery at 18 MBq, iv after 30 mins by RP-HPLC; assay type: ADME, organism-based; conditions: in vivo, 0.5 h
Outline: as §3

[19] = tested on: HEK293; assay: Drug uptake in human HEK293 cells assessed as radioactivity after 120 mins; assay type: ADME, cell-based; conditions: hek293, 2 h
Outline: (§4)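 293T cells were lentivirally transduced with LacZ or, as control, VZV-tk, and kept in DMEM/10% FCS with 1 µg/mL puromycin. 200,000 cells per well were seeded and used after 24 h. Cells received fresh medium with 1.1 MBq tracer per well for 30–120 min at 37 °C, 5% CO2. After ice-cold PBS washes, cells were lysed; lysate and supernatant were gamma counted. Result is % radioactivity in the cell fraction, triplicate means.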

[20] = tested on: HEK293; assay: Drug uptake in human HEK293 cells assessed as radioactivity after 30 mins; assay type: ADME, cell-based; conditions: hek293, 0.5 h
Outline: as §4

[21] = biological target: Beta-galactosidase (Escherichia coli) (UniProt Q8VNN2); assay: Inhibition of Escherichia coli beta-galactosidase assessed as substrate hydrolysis at 1 mg/ml after 15 mins by competitive binding assay in presence of ONPG; parameters: scale not given: the % may be the effect or the level left; conditions: tested as the 11C-labelled form
Beta-galactosidase (Escherichia coli) (UniProt Q8VNN2), sequence (Q8VNN2 whole entry, looked up): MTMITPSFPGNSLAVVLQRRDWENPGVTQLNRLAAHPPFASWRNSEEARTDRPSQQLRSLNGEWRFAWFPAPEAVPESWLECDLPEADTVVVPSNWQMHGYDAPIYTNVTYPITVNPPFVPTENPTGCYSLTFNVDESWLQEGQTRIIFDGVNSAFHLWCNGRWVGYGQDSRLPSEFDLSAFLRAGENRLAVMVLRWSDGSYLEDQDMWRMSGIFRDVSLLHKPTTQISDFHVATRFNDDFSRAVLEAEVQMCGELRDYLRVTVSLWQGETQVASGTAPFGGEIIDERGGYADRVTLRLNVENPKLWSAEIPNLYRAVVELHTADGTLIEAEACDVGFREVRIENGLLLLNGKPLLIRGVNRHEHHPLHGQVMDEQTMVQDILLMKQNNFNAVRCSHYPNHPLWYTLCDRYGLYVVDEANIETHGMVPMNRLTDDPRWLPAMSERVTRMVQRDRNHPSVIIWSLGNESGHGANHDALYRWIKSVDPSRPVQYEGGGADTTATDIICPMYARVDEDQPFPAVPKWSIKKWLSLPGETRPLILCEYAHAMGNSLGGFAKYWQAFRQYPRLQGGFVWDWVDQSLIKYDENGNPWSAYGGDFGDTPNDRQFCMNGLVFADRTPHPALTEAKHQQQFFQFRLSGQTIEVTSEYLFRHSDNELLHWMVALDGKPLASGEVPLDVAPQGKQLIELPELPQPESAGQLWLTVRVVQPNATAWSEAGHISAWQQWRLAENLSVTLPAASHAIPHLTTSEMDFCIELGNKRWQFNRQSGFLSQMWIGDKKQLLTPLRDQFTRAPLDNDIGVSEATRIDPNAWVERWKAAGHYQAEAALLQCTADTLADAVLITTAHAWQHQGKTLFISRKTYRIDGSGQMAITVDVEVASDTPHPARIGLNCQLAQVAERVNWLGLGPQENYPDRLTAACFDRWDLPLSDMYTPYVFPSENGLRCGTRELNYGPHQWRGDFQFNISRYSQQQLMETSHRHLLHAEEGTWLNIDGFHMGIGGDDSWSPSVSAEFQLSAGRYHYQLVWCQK
Outline: (§5)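 E. coli β-gal (10 U, 149 U/mg) was incubated at 37 °C with 1 mg/mL triazole in HEPES pH 7.0 (120 mM) containing 4 mM MgSO4 and 180 mM NaCl. ONPG (1 mg in 1 mL HEPES solution) was then added. Samples taken 15 and 90 min later were analysed by RP-HPLC with UV detection.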

[22] = biological target: Beta-galactosidase (Escherichia coli) (UniProt Q8VNN2); assay: Inhibition of Escherichia coli beta-galactosidase assessed as substrate hydrolysis at 1 mg/ml after 90 mins by competitive binding assay in presence of ONPG; parameters: scale not given: the % may be the effect or the level left; conditions: tested as the 11C-labelled form
Outline: as §5

Beta-galactosidase (Escherichia coli) (UniProt P00722), sequence (P00722 whole entry, looked up): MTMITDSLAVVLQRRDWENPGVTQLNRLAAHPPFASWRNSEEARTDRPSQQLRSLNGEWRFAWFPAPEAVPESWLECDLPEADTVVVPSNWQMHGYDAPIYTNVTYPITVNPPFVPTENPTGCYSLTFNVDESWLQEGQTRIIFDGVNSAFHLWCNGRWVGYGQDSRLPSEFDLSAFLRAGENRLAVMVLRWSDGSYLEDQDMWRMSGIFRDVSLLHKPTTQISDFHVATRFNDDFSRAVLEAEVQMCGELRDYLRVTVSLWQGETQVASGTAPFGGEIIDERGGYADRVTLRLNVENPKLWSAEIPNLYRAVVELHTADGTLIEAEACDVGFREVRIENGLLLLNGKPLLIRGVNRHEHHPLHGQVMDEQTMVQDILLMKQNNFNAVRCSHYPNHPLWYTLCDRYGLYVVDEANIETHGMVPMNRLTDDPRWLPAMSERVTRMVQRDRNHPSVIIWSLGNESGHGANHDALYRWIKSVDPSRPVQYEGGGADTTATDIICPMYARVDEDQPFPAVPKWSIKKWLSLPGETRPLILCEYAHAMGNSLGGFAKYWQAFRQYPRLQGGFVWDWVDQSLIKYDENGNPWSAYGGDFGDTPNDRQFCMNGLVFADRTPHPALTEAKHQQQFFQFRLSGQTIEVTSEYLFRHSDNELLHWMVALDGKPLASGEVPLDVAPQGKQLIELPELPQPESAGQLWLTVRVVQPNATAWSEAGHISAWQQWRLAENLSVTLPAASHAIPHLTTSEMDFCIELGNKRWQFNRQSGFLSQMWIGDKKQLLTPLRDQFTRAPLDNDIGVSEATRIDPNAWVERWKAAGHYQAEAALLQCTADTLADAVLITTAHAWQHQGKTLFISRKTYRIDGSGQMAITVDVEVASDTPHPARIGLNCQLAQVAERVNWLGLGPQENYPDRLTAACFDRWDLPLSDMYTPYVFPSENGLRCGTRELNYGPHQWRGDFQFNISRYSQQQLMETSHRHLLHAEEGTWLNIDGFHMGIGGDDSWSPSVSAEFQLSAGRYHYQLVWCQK

OC[C@H]1O[C@@H](n2cc(-c3ccccc3)nn2)[C@H](O)[C@@H](O)[C@H]1O showed a Ki [1] of 330 µM.

With [11CH3]Oc1ccc2cc(-c3cn([C@@H]4O[C@H](CO)[C@H](O)[C@H](O)[C@H]4O)nn3)ccc2c1 the logP [2] was 1.4, the Drug uptake [3] was 0.1 %ID and the Drug uptake [4] was 7.2 %ID and 5.7 %ID. For the same molecule, the Drug uptake [5] was 12.1 %ID and 25.8 %ID, the Drug uptake [6] was 1.1 %ID and 0.9 %ID and the Drug uptake [7] was 50.9 %ID and 18.6 %ID. For the same molecule, the Drug uptake [8] was 34.3 %ID, the Drug uptake [9] was 2.8 %ID and the Drug uptake [10] was 1 %ID and 1.4 %ID. The Drug uptake [11] was 7.1 %ID and 3.4 %ID, the Drug uptake [12] was 0.4 %ID and 1.2 %ID and the Drug uptake [13] was 0.4 %ID and 0.2 %ID. For the same molecule, the Drug uptake [14] was 0 %ID and 0.2 %ID, the Drug uptake [15] was 4.2 %ID and 1.6 %ID and the Drug uptake [16] was 12.2 %ID. For the same molecule, the Stability [17] was “Stable”, the Stability [18] was “Stable” and the Drug uptake [19] was 1.4%. It also gave a Drug uptake [20] of 0.6%.

COc1ccc(-c2cn([C@@H]3O[C@H](CO)[C@H](O)[C@H](O)[C@H]3O)nn2)cc1 showed an Activity [21] of 40% and an Activity [22] of 70%.

For [11CH3]Oc1ccc(-c2cn([C@@H]3O[C@H](CO)[C@H](O)[C@H](O)[C@H]3O)nn2)cc1, the logP [2] was -0.1, the Drug uptake [3] was 3.1 %ID and the Drug uptake [4] was 16.1 %ID and 19.3 %ID. The Drug uptake [5] was 18.7 %ID and 8.7 %ID, the Drug uptake [6] was 0.9 %ID and 1.5 %ID and the Drug uptake [8] was 38.1 %ID. The Drug uptake [9] was 47.5 %ID, the Drug uptake [10] was 4 %ID and 4.4 %ID and the Drug uptake [11] was 13.4 %ID and 6.3 %ID. For the same molecule, the Drug uptake [12] was 0.6 %ID and 1.7 %ID, the Drug uptake [13] was 0.9 %ID and 1.4 %ID and the Drug uptake [14] was 0 %ID and 0.3 %ID. For the same molecule, the Drug uptake [16] was 19.6 %ID, the Stability [17] was “Stable” and the Stability [18] was “Stable”. It also gave a Drug uptake [19] of 0.4%.
